pIC50: −log10 of the molar value. Active and inactive are the calls of the source. The calls are words filed in the database; no cut-off is given here.
How the values were obtained:
NCI-H460 = assay: Antiproliferative activity against human NCI-H460 cells after 48 hrs by MTT assay; type: functional, cell-based; details: NCI-H460, 48 h
Procedure, shortened: (§1)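 Cells grown in DMEM with 10% FBS and penicillin/streptomycin at 37°C, 5% CO2. 2 × 10^5 cells seeded per well in 200 µL medium. Compounds added 30 min after seeding, then 48 h incubation at 37°C. MTT (5 mg/ml stock) added for the last 4 h. Formazan dissolved in DMSO.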

A549 [1] = assay: Antiproliferative activity against human A549 cells after 48 hrs by MTT assay; type: functional, cell-based; details: A549, 48 h; procedure, shortened: as §1
A549 [2] = assay: Inhibition of RAF/MEK/ERK in human A549 cells assessed as reduction in ERK phosphorylation at 1 uM after 8 hrs by Western blot analysis relative to control; type: cell-based
Procedure, shortened: (§2)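 Western blot with primary antibody in BSA overnight at 4°C. Washes in TBS/0.05% Tween-20, then secondary antibody for 1 h at room temperature. Chemiluminescent detection. p-ERK or p-AKT band density normalized to β-actin loading control versus control. Average of three independent experiments.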

A549 [3] = assay: Inhibition of PI3K/PDK1/AKT in human A549 cells assessed as remaining AKT phosphorylation level at 1 uM after 8 hrs by Western blot analysis
A549 [4] = assay: Inhibition of PI3K/PDK1/AKT in human A549 cells assessed as reduction in AKT phosphorylation at 1 uM after 8 hrs by Western blot analysis; type: cell-based; procedure, shortened: as §2
A549 [5] = assay: Induction of apoptosis in human A549 cells assessed as late apoptotic cells at 5 uM after 12 hrs by Annexin V-FITC/propidium iodide staining-based flow cytometric analysis (reference value: 0.76%); type: functional
Procedure, shortened: (§3)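 After 12 h treatment with DMSO as control, A549 cells were harvested by trypsin, washed twice in PBS and resuspended at 1 × 10^6 cells/mL in binding buffer. Annexin V-FITC and PI staining for 30 min at room temperature in the dark. Flow cytometry with 488 nm excitation, FITC read at 530 nm and PI at 670 nm. Quadrant percentages are means of three independent experiments.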

A549 [6] = assay: Induction of apoptosis in human A549 cells assessed as necrotic cells at 2.5 uM after 12 hrs by Annexin V-FITC/propidium iodide staining-based flow cytometric analysis (reference value: 1.42%); type: functional; procedure, shortened: as §3
A549 [7] = assay: Induction of apoptosis in human A549 cells assessed as viable cells at 2.5 uM after 12 hrs by Annexin V-FITC/propidium iodide staining-based flow cytometric analysis (reference value: 90.6%); type: functional; details: A549, 12 h, read-out: Activity; procedure, shortened: as §3
A549 [8] = assay: Induction of apoptosis in human A549 cells assessed as late apoptotic cells at 2.5 uM after 12 hrs by Annexin V-FITC/propidium iodide staining-based flow cytometric analysis (reference value: 0.76%); type: functional; procedure, shortened: as §3
A549 [9] = assay: Induction of apoptosis in human A549 cells assessed as necrotic cells at 5 uM after 12 hrs by Annexin V-FITC/propidium iodide staining-based flow cytometric analysis (reference value: 1.42%); type: functional; procedure, shortened: as §3
A549 [10] = assay: Induction of apoptosis in human A549 cells assessed as early apoptotic cells at 5 uM after 12 hrs by Annexin V-FITC/propidium iodide staining-based flow cytometric analysis (reference value: 7.19%); type: functional; procedure, shortened: as §3
A549 [11] = assay: Induction of apoptosis in human A549 cells assessed as viable cells at 5 uM after 12 hrs by Annexin V-FITC/propidium iodide staining-based flow cytometric analysis (reference value: 90.6%); type: functional; details: A549, 12 h, read-out: Activity; procedure, shortened: as §3
A549 [12] = assay: Induction of apoptosis in human A549 cells assessed as early apoptotic cells at 2.5 uM after 12 hrs by Annexin V-FITC/propidium iodide staining-based flow cytometric analysis (reference value: 7.19%); type: functional; procedure, shortened: as §3
A549 [13] = assay: Inhibition of RAF/MEK/ERK in human A549 cells assessed as reduction in ERK phosphorylation at 2.5 uM after 8 hrs by Western blot analysis; type: cell-based; procedure, shortened: as §2
A549 [14] = assay: Inhibition of RAF/MEK/ERK in human A549 cells assessed as reduction in ERK phosphorylation after 8 hrs by Western blot analysis; type: cell-based; procedure, shortened: as §2
A549 [15] = assay: Inhibition of PI3K/PDK1/AKT in human A549 cells assessed as reduction in AKT phosphorylation after 8 hrs by Western blot analysis; type: cell-based; procedure, shortened: as §2
A549 [16] = assay: Inhibition of PI3K/PDK1/AKT in human A549 cells assessed as reduction in AKT phosphorylation at 2.5 uM after 8 hrs by Western blot analysis; type: cell-based; procedure, shortened: as §2

SMILES | pIC50 (NCI-H460) | pIC50 (A549 [1]) | other results
CCCCCC1(O)C(=O)Nc2ccc(Nc3ccc(F)cc3)cc21 (configuration not stated) | < 4.00 | 5.23 | –
CCCCCCC1(O)C(=O)Nc2ccc(Nc3ccc(C)cc3)cc21 (configuration not stated) | < 4.00 | 4.92 | –
NC1(c2ccc(-c3nc4ccn5c(=O)[nH]nc5c4cc3-c3ccccc3)cc2)CCC1 [MK-2206] | – | 5.09 | inhibition (A549 [2]): Active; remaining p-AKT level (A549 [3]): 33%
O=C1Nc2ccc(Nc3ccc(Cl)cc3)cc2/C1=C\C1CCCCC1 | 4.88 | 5.62 | –
Cc1ccc(Nc2ccc3c(c2)/C(=C\C2CCCCC2)C(=O)N3)cc1 | 4.34 | 4.55 | –
Cc1ccc(Nc2ccc3c(c2)C(O)(CCC(C)C)C(=O)N3)cc1 (configuration not stated) | 4.64 | 4.90 | –
O=C1Nc2ccc(Nc3ccc(F)cc3)cc2C1(O)Cc1ccccc1 (configuration not stated) | 4.74 | 5.52 | –
Cc1ccc(Nc2ccc3c(c2)C(O)(Cc2ccc4c(c2)OCO4)C(=O)N3)cc1 (configuration not stated) | 4.83 | 4.92 | –
CCCCCCC1(O)C(=O)Nc2ccc(Nc3ccc(C(F)(F)F)cc3)cc21 (configuration not stated) | 4.73 | 5.55 | –
Cc1ccc(Nc2ccc3c(c2)C(CC2CCCCC2)C(=O)N3)cc1 (configuration not stated) | < 4.00 | < 4.52 | –
CCCCCC1(O)C(=O)Nc2ccc(Nc3ccc(C)cc3)cc21 (configuration not stated) | < 4.00 | 5.09 | –
Cc1ccc(Nc2ccc3c(c2)C(O)(Cc2ccccc2)C(=O)N3)cc1 (configuration not stated) | 4.50 | 5.39 | –
O=C1Nc2ccc(Nc3ccc(C(F)(F)F)cc3)cc2C1(O)Cc1ccccc1 (configuration not stated) | 5.04 | 5.70 | –
O=C1Nc2ccc(Nc3ccc(Cl)cc3)cc2C1CC1CCCCC1 (configuration not stated) | < 4.00 | 4.78 | –
O=C1Nc2ccc(Nc3ccccc3Cl)cc2C1(O)Cc1ccccc1 (configuration not stated) | 4.84 | 5.64 | –
CC(C)CCC1(O)C(=O)Nc2ccc(Nc3ccc(Cl)cc3)cc21 (configuration not stated) | 4.60 | 5.57 | –
O=C1Nc2ccc(Nc3ccc(Cl)cc3)cc2C1(O)Cc1ccc2c(c1)OCO2 (configuration not stated) | 4.58 | 5.52 | –
COc1ccc(Nc2ccc3c(c2)C(O)(Cc2ccccc2)C(=O)N3)cc1 (configuration not stated) | < 4.00 | < 4.52 | –
O=C1Nc2ccc(Nc3ccc(F)cc3)cc2C1Cc1ccc2c(c1)OCO2 (configuration not stated) | < 4.00 | < 4.52 | –
CCCCC1(O)C(=O)Nc2ccc(Nc3ccc(F)cc3)cc21 (configuration not stated) | 4.49 | 5.19 | –
O=C1Nc2ccc(Nc3ccc(Cl)cc3)cc2C1(O)Cc1ccccc1 (configuration not stated) | 4.69 | 5.51 | –
O=C1Nc2ccc(Nc3ccc(F)cc3)cc2/C1=C\c1ccc2c(c1)OCO2 | < 4.00 | 4.58 | –
O=C1Nc2ccc(Nc3ccc(Cl)cc3)cc2/C1=C\c1ccc2c(c1)OCO2 | 4.61 | 5.51 | –

SMILES | pIC50 (NCI-H460) | pIC50 (A549 [1]) | other results
O=C1Nc2ccc(Nc3ccc(F)cc3)cc2C1(O)Cc1ccc2c(c1)OCO2 (configuration not stated) | 4.09 | 4.60 | –
CCCCCC1(O)C(=O)Nc2ccc(Nc3ccc(OC)cc3)cc21 (configuration not stated) | 4.79 | 5.10 | –
CCCCCCC1(O)C(=O)Nc2ccc(Nc3ccc(F)cc3)cc21 (configuration not stated) | 4.29 | 4.92 | –
CC(C)CCC1C(=O)Nc2ccc(Nc3ccc(Cl)cc3)cc21 (configuration not stated) | 4.31 | 5.70 | –
CCC/C=C1/C(=O)Nc2ccc(Nc3ccc(C)cc3)cc21 | 4.72 | 5.44 | –
Cn1cnc2c(F)c(Nc3ccc(Br)cc3Cl)c(C(=O)NOCCO)cc21 [SELUMETINIB] | – | 5.28 | inhibition (A549 [4]): inactive; inhibition (A549 [2]): 65%
Cc1ccc(Nc2ccc3c(c2)/C(=C\c2ccc4c(c2)OCO4)C(=O)N3)cc1 | < 4.00 | 4.78 | –
CCCCC1(O)C(=O)Nc2ccc(Nc3ccc(Cl)cc3)cc21 (configuration not stated) | 4.61 | 5.55 | –
O=C1Nc2ccc(Nc3ccc(Cl)cc3)cc2C1Cc1ccc2c(c1)OCO2 (configuration not stated) | 4.44 | 5.22 | –
CCCCCC1(O)C(=O)Nc2ccc(Nc3ccc(C(F)(F)F)cc3)cc21 (configuration not stated) | 4.79 | 5.66 | –
CCCCCC1(O)C(=O)Nc2ccc(Nc3ccc(Cl)cc3)cc21 (configuration not stated) | 4.39 | 5.72 | Activity (A549 [5]): 5.65%; Activity (A549 [6]): 2.31%; viability at 2.5 µM (A549 [7]): 83.2%; Activity (A549 [8]): 2.57%; Activity (A549 [9]): 1.82%; Activity (A549 [10]): 20.3%; viability at 5 µM (A549 [11]): 72.3%; Activity (A549 [12]): 11.9%
CC(C)C/C=C1/C(=O)Nc2ccc(Nc3ccc(Cl)cc3)cc21 | 4.29 | 5.13 | –
O=C1Nc2ccc(Nc3ccc(Cl)cc3)cc2/C1=C\c1ccccc1 | 4.87 | 4.82 | –
CC(C)CCC1(O)C(=O)Nc2ccc(Nc3ccc(F)cc3)cc21 (configuration not stated) | 4.77 | 5.24 | –
Cc1ccc(Nc2ccc3c(c2)C(Cc2ccc4c(c2)OCO4)C(=O)N3)cc1 (configuration not stated) | 4.20 | 4.72 | –
CCCCCCC1(O)C(=O)Nc2ccc(Nc3ccc(Cl)cc3)cc21 (configuration not stated) | 4.52 | 5.27 | –
CCCCC1(O)C(=O)Nc2ccc(Nc3ccc(C)cc3)cc21 (configuration not stated) | 4.50 | 5.12 | –
CC(C)CCC1(O)C(=O)Nc2ccc(Nc3ccc(C(F)(F)F)cc3)cc21 (configuration not stated) | 4.76 | 5.38 | –
CCCCC1(O)C(=O)Nc2ccc(Nc3ccc(C(F)(F)F)cc3)cc21 (configuration not stated) | 4.92 | 5.64 | –
O=C1Nc2ccc(Nc3ccc(C(F)(F)F)cc3)cc2C1(O)Cc1ccc2c(c1)OCO2 (configuration not stated) | 4.74 | 5.74 | inhibition (A549 [13]): Active; inhibition (A549 [14]): Dose-dependent effect; Activity (A549 [5]): 7.57%; Activity (A549 [6]): 2.25%; viability at 2.5 µM (A549 [7]): 82.7%; inhibition (A549 [15]): Dose-dependent effect; Activity (A549 [8]): 3.39%; Activity (A549 [9]): 1.7%; Activity (A549 [10]): 25.5%; viability at 5 µM (A549 [11]): 65.3%; Activity (A549 [12]): 11.6%; inhibition (A549 [16]): Active
CCCCCCC1(O)C(=O)Nc2ccc(Nc3ccc(OC)cc3)cc21 (configuration not stated) | < 4.00 | 4.73 | –
Cc1ccc(Nc2ccc3c(c2)C(CCC(C)C)C(=O)N3)cc1 (configuration not stated) | 4.26 | 5.18 | –

Reference: ChEMBL document CHEMBL4368942, “Dual inhibitors of RAF-MEK-ERK and PI3K-PDK1-AKT pathways: Design, synthesis and preliminary anticancer activity studies of 3-substituted-5-(phenylamino) indolone derivatives” (Bioorg Med Chem, 2019)
